This excerpt belongs to a sample that is enriched for hits.
XBP1 UPR activ = adaptive UPR (XBP1) activation; CHO-XBP1 luciferase reporter, IRE1-XBP1 UPR activation, luminescence; percent of tunicamycin response, DMSO as zero; activation, % at 20 µM; 330,000 compounds, 0.33% hits;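 active means versus positive control, 20 µM dose yields 30% or more activation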
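incubation = overnight seeding at 37 °C, 6 h compound treatment at 37 °C | assay system = CHO-XBP1 cells stably carrying IRE1-XBP1-driven luciferase reporter | input = 1000 cells per well | detection = luciferase luminescence | dosing = single point, 20 µM final compound, 1% DMSO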
UPR CHOP act = activators of apoptotic arm of unfolded protein response (CHOP) | AID 449763 | activation, % at 10 µM | CHO-CHOP luciferase reporter, UPR activation, luminescence; percent of tunicamycin response over DMSO baseline | 330,000 compounds, 0.34% hits;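 active means at 10 µM dose, activation of 40% or more, normalized to positive control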
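Dosing – one dose, 10 µM in 0.5% DMSO · System – CHO-CHOP cells, stable luciferase reporter of PERK-eIF2a-CHOP signalling · Input – 500 cells/well · Control set – tunicamycin 10 µg/mL final as positive, DMSO-only wells as negative · Timing – 6 h compound treatment, 37 °C · Measure – % activation vs tunicamycin · Technique – luminescence read with Steady-Glo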
PvdQ inh = P. aeruginosa PvdQ acylase inhibition; inhibition, % at 10 µM; 340,000 compounds, 0.063% hits; AID 488965; purified PvdQ acylase, fluorescence plate reader; in the data active means inhibition above about 30%, passing the limit was not always enough
CHOP inhibitor = CHOP inhibition in unfolded protein response; CHO-K1 CHOP-promoter luciferase, tunicamycin-induced, 15-18 h; inhibition, % at 10 µM; 220,000 compounds, 3.8% hits;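 active means compounds that reduced the stress-induced luciferase reporter signal by more than about 70% of percent inhibition, limit read from the data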
Of the large screens only hits and unclear results are named; the others gave an inactive call.

O=[N+]([O-])c1ccccc1CNC(Cc1ccccc1)c1ccccc1 (stereo not given)	CHOP inhibitor 80
Cc1nn2c(NCCCN(C)C)c3c(nc2c1-c1ccccc1)CCC3	CHOP inhibitor 93
CCOc1ccc(-c2c(C(=O)N/N=C/c3ccc(Cl)cc3)nnn2-c2nonc2N)cc1	none (no result: CHOP inhibitor)
CCCCCCCCCCCCCCCC[n+]1ccc(C(N)=O)cc1	CHOP inhibitor 70.4
Cc1ccc(NC(=O)C(C)NC(=O)OCc2ccccc2)cc1C (stereo not given)	none
N#CC1=C(N)OC2=C(CC/C2=C\c2ccccc2Cl)C1c1ccccc1Cl (stereo not given)	none
CCc1nc(N(CC)CC)c2oc3ccccc3c2n1	CHOP inhibitor 91.0
Cn1c(N2CCN(C(=O)Nc3ccc(F)cc3)CC2)nc2ccccc21	none
O=C(Nc1cccc(C(F)(F)F)c1)c1cccnc1NCCc1ccccc1	CHOP inhibitor 75
COc1ccc(C(=O)NCCNC(=O)c2ccc(OC)cc2)cc1	none (no result: CHOP inhibitor)
Cc1cc([N+](=O)[O-])nn1CCCC(=O)Nc1cc(Oc2ccccc2)cc([N+](=O)[O-])c1	CHOP inhibitor 74
Cc1ccc(Oc2cc(NC(=O)CCCn3nc([N+](=O)[O-])c(Cl)c3C)cc([N+](=O)[O-])c2)cc1	CHOP inhibitor 81
CNC(=O)/C=C1\NC(C)(C)Cc2c1ccc1ccccc21	none
CC(C)(C)c1ccc(C(=O)NC(=S)Nc2nc3c(s2)CCCC3)cc1	none
CCn1ccnc1CN(C)Cc1cn(-c2ccc(C)cc2)nc1-c1cccc(C)c1	CHOP inhibitor 82.6
CC(CNCc1ccc2c(c1)OCO2)NCc1ccc2c(c1)OCO2 (stereo not given)	CHOP inhibitor 85.3
O=C(O)c1ccc(NC2=C/C(=N/S(=O)(=O)c3ccccc3)c3ccccc3C2=O)cc1	CHOP inhibitor 103
CCCCCCc1cc2cc(S(=O)(=O)c3ccc(F)c(Cl)c3)c(=O)oc2cc1O	CHOP inhibitor 91
Cc1nn(C(C)(C)C)c(OC(=O)c2ccco2)c1Sc1ccccc1	CHOP inhibitor 75
CC1CCN(C(=O)c2[nH]cnc2C(=O)NC2CCN(C(=O)OC(C)(C)C)CC2)CC1	none (no result: CHOP inhibitor)
O=C(Nc1cccc(Cl)c1N1CCCC1)c1ccc(Br)o1	CHOP inhibitor 72.6
O=S(=O)(c1ccc(Br)cc1)c1nc(-c2ccccc2)oc1NCCN1CCOCC1	none (no result: CHOP inhibitor)
O=C(CCCN1C(=O)c2ccccc2C1=O)Nc1c(C(=O)C2CC2)oc2ccccc12	none
O=C(NC(=S)NCc1ccccc1)C1CCCCC1	CHOP inhibitor 89
CC(C)(C)c1cccc(/C=N/O)c1O	CHOP inhibitor 75.5
CCc1ccc(OC2=NS(=O)(=O)c3ccccc32)cc1	none (no result: XBP1 UPR activ, UPR CHOP act)
Cc1cc2ccccc2n1CCNC(=O)Cc1cccc2ccccc12	CHOP inhibitor 71
O=c1ccc2cc(S(=O)(=O)N3CCN(c4ccc(Cl)cc4)CC3)ccc2o1	none (no result: CHOP inhibitor)
O=c1[nH]c2ccccc2n1CCC1CCCCC1	CHOP inhibitor 86
Cc1ccnc(N2C(=O)c3ccccc3C2=O)c1	none (no result: CHOP inhibitor)
CCc1ccc(-c2nc(C(N)=O)c3[nH]c(=O)n(-c4ccccc4OC)c3n2)cc1	CHOP inhibitor 71.7
O=C(NC1CCCCC1)C(c1ccc(F)cc1)N(CCN1CCOCC1)C(=O)c1ccc(-c2ccccc2)[nH]1 (stereo not given)	CHOP inhibitor 73
CCn1c(SCc2nc3scc(-c4ccccc4)c3c(=O)[nH]2)nnc1-c1ccc(Cl)cc1	CHOP inhibitor 92.6
O=C(Nc1cccc(C(F)(F)F)c1)c1cccnc1NCCO	none (no result: CHOP inhibitor)
CC(NS(=O)(=O)/C=C/c1ccccc1)C(=O)O (stereo not given)	CHOP inhibitor 86
N#CCC(=O)Nc1ccc(C(=O)OCC(=O)NC(=O)NCc2ccco2)cc1	none (no result: CHOP inhibitor)
Fc1ccc(-c2nnc3ccc(N4CCCC4)nn23)cc1	none
COC(=O)c1cc2c(s1)-c1ccccc1CC2	CHOP inhibitor 91.3
CCOc1cccc(-c2nnc3sc(COc4ccc(C)cc4)nn23)c1	CHOP inhibitor 70.3
O=C(c1cccs1)N1N=C(c2ccccc2)CC1c1ccccc1O (stereo not given)	none
COc1ccc(-c2nnc(SCC(=O)Nc3cccc(Cl)c3)o2)cc1	CHOP inhibitor 88.6
CCN1CCN(c2ncnc3c2cnn3-c2ccc(C)cc2C)CC1	none
Cc1onc(-c2c(F)cccc2Cl)c1C(=O)Nc1nc2c(s1)CCCC2	CHOP inhibitor 83.6
